Calls of active or inactive are those of the source. The rule behind the calls is not given here.

For one series, the target named is T1, Bile acid receptor (Homo sapiens, UniProt Q96RI1).
T1 sequence (Q96RI1 whole entry): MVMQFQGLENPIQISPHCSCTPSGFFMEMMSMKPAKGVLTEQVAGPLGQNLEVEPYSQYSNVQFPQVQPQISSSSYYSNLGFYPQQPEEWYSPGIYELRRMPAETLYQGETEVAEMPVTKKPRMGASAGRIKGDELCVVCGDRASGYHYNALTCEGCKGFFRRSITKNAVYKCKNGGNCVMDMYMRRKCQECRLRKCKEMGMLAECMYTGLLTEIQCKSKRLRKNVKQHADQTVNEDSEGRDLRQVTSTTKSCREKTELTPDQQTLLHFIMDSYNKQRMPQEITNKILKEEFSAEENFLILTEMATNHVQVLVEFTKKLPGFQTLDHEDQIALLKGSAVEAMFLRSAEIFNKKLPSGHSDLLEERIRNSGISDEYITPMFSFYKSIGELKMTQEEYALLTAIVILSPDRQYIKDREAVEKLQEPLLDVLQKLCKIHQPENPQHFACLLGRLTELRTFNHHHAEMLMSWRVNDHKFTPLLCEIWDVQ
Nature of the series: Transactivation of human FXR expressed in human HeLa cells co-expressing BSEP after 24 hrs by dual-glo luciferase reporter gene assay. The series is classed as cell-based. In outline: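 Full-length reporter system with constitutive expression of hFXR and hRXR. A constitutive Renilla luciferase served for normalization and as a toxicity control. Maximum relative activation was expressed against a reference FXR agonist at 3 µM, set as 100%.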
For orientation: Reporter assays use an easily measured gene product as a stand-in for the process of interest.

In series [1] the target is T2, Bile acid receptor (Homo sapiens) (UniProt Q96RI1).
T2 sequence (whole entry): T1 sequence (Q96RI1 whole entry)
Nature of the series: Transactivation of human FXR expressed in human HeLa cells co-expressing BSEP at 3 uM after 24 hrs by dual-glo luciferase reporter gene assay relative to GW4064. The series is classed as cell-based. The gist of the method: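 Full-length FXR reporter gene assay with constitutively expressed hFXR and hRXR, plus renilla luciferase for normalization and toxicity control. Maximum relative activation is expressed against the reference agonist at 3 µM, set as 100%.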

In a further series the test system is HepG2. Nature of the series: Cytotoxicity against human HepG2 cells at 50 uM after 48 hrs by WST-1 assay. The series is classed as cell-based. Conditions: hepg2, 48 h. The gist of the method: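 HepG2 hepatocarcinoma cells were tested for viability by WST-1 (water-soluble tetrazolium) assay, with concentrations up to 100 µM.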
Background: Tetrazolium assays rely on reduction of a dye to a coloured formazan, in cell work by metabolically active cells.

The nature of series [2]: Lipophilicity, logD of compound at pH 7.4 by LC-MS analysis. The series is classed as physicochemical. Particulars: buffer.
The species entered for another series is Rattus norvegicus. Nature of the series: Displacement of [3H]Ro15-4513 from GABAa receptor in Sprague-Dawley rat cerebral cortical membranes up to 10 uM after 1 hr by scintillation counting.

By EC50 is commonly meant the concentration at which the effect is half-maximal. On to `Brc1ccc2nc(-c3cccs3)c(NCc3ccccc3)n2c1`, for which the EC50 at Bile acid receptor (read-out: EC50) worked out at 0.5 µM. The max activation in series [1] came to 14%.

With `Cc1ccc2nc(-c3ccc(F)cc3)c(NCc3ccccc3)n2c1`, at Bile acid receptor (read-out: EC50), the EC50 worked out at 0.17 µM. The same compound came in with a max activation in series [1] of 21%. What is called logD is lipophilicity at a set pH, counting ionised and neutral species. With `CC(C)c1onc(-c2c(Cl)cccc2Cl)c1COc1ccc(/C=C/c2cccc(C(=O)O)c2)c(Cl)c1`, the Activity entry in the series on HepG2 is recorded as “Toxic”. The logD in series [2] (read-out: logD) worked out at 1.01. For `Cc1ccc2nc(-c3ccccn3)c(NCc3ccccc3)n2c1`, in the series filed under Rattus norvegicus, the inhibition result was “inactive”. In series [1], this compound registered a max activation of 19%. For the compound `c1ccc(CNc2c(-c3cccs3)nc3ccc(-c4ccccc4)cn23)cc1`, the EC50 at Bile acid receptor (read-out: EC50) came to 0.2 µM. In series [1], this compound registered a max activation of 17%.

Turning to `COc1ccc(-c2nc3ccc(C)cn3c2NCc2ccccc2)cc1OC`, the EC50 on Bile acid receptor (read-out: EC50) was determined as 0.91 µM. The same compound came in with a max activation in series [1] of 16%. For `Cc1ccc2nc(-c3cccs3)c(N[C@H](C)c3ccccc3)n2c1` the same measures were 3.2 µM and 14%. The matching figures for `Cc1ccc2nc(-c3cnccn3)c(NCc3ccccc3)n2c1`: 1.2 µM and 18%. For `Cc1ccc2nc(-c3ccc(Cl)cc3)c(NCc3ccccc3)n2c1` the same measures were 0.24 µM and 14%.

Regarding `Cc1ccc2nc(-c3cccs3)c(NCCCc3ccccc3)n2c1`, the EC50 on Bile acid receptor (read-out: EC50) amounted to 0.23 µM. Besides, in series [1], the max activation is 18%. With `Cc1ccc2nc(-c3ccc4ccccc4c3)c(NCc3ccccc3)n2c1`, the EC50 at Bile acid receptor (read-out: EC50) was 0.21 µM. The max activation in series [1] amounted to 18%. On to `Cc1ccc2nc(-c3ccc(F)c(Cl)c3)c(NCc3ccccc3)n2c1`, for which, at Bile acid receptor (read-out: EC50), the EC50 was determined as 0.026 µM. The max activation in series [1] turned out to be 54%. On to `Cc1ccc2nc(-c3ccccc3Cl)c(NCc3ccccc3)n2c1`, for which the EC50 entry on Bile acid receptor (hela) was “Not Active”. The max activation result in series [1] was “inactive”.

Turning to `Cc1ccc(-c2nc3ccc(C)cn3c2NCc2ccccc2)cc1`, the EC50 at Bile acid receptor (read-out: EC50) was 0.13 µM. Further, the max activation in series [1] amounted to 14%. For the compound `O=C(O)c1ccn2c(NCc3ccccc3)c(-c3cccs3)nc2c1`, at Bile acid receptor (hela), the EC50 entry is recorded as “Not Active”. For the same compound, in series [1], the max activation entry was “inactive”. For `CC[C@H]1[C@@H](O)[C@@H]2[C@H](CC[C@]3(C)[C@@H]([C@H](C)CCC(=O)O)CC[C@@H]23)[C@@]2(C)CC[C@@H](O)C[C@@H]12` [OBETICHOLIC ACID], the Activity entry in the series with HepG2 was “Toxic”. Besides, in series [2] (read-out: logD), the logD was 0.81. On to `Cc1ccc2nc(C3CCCCC3)c(NCc3ccccc3)n2c1`, for which the EC50 result at Bile acid receptor (hela) is given as “Not Active”. The max activation result in series [1] is “inactive”. As for `Clc1ccc2nc(-c3cccs3)c(NCc3ccccc3)n2c1`, the EC50 on Bile acid receptor (read-out: EC50) is 0.16 µM. In series [1], this compound showed a max activation of 26%. On to `Fc1ccc2nc(-c3cccs3)c(NCc3ccccc3)n2c1`, for which the EC50 entry at Bile acid receptor (hela) is “Not Active”. Further, the max activation result in series [1] is “inactive”. For `Cc1ccc2nc(-c3ccncc3)c(NCc3ccccc3)n2c1`, the EC50 at Bile acid receptor (read-out: EC50) was 2 µM. The same compound had a max activation in series [1] of 15%. The matching figures for `Cc1ccc2nc(-c3ccc(-c4ccccc4)cc3)c(NCc3ccccc3)n2c1`: 0.081 µM and 17%.

With `Cc1ccc2nc(-c3cc(Cl)ccn3)c(NCc3ccccc3)n2c1`, the EC50 at Bile acid receptor (read-out: EC50) worked out at 0.0015 µM. The same compound yielded a max activation in series [1] of 27%. Take `c1ccc(CNc2c(-c3cccs3)nc3ccccn23)cc1`: the EC50 at Bile acid receptor (read-out: EC50) came out at 4 µM. Moreover, the max activation in series [1] was found to be 14%. Consider `Cc1ccc2nc(-c3ccco3)c(NCc3ccccc3)n2c1`, for which the EC50 on Bile acid receptor (read-out: EC50) was 0.56 µM. The compound also showed a max activation in series [1] of 17%.

On to `Cc1ccc2nc(-c3cccs3)c(Cc3ccccc3)n2c1`, for which the EC50 on Bile acid receptor (read-out: EC50) is 0.81 µM. This compound had a max activation in series [1] of 12%. In the case of `C[C@H](CCC(=O)O)[C@H]1CC[C@H]2[C@@H]3[C@H](O)C[C@@H]4C[C@H](O)CC[C@]4(C)[C@H]3CC[C@]12C` [CHENODIOL], the logD in series [2] was 0.53.

`Cc1ccc2nc(-c3ccccc3C)c(NCc3ccccc3)n2c1`: the EC50 on Bile acid receptor (read-out: EC50) was found to be 0.26 µM. Further, the max activation in series [1] came to 35%. The matching figures for `Cc1ccc2nc(-c3ccc4c(c3)OCCO4)c(NCc3ccccc3)n2c1`: 0.17 µM and 15%. On to `Cc1ccc2nc(-c3ccoc3)c(NCc3ccccc3)n2c1`, for which, at Bile acid receptor (read-out: EC50), the EC50 was found to be 1.9 µM. Also, the max activation in series [1] was 16%. The matching figures for `Cc1ccc2nc(-c3ccccc3)c(NCc3ccccc3)n2c1`: 0.28 µM and 16%. The matching figures for `Cc1ccc2nc(-c3ccc(Br)cc3)c(NCc3ccccc3)n2c1`: 0.43 µM and 14%. For the compound `c1ccc(CNc2c(-c3cccs3)nc3cnccn23)cc1`, the EC50 result at Bile acid receptor (hela) is reported as “Not Active”. The max activation entry in series [1] was “inactive”.

For the compound `COc1cccc(-c2nc3ccc(C)cn3c2NCc2ccccc2)c1`, the EC50 on Bile acid receptor (read-out: EC50) is 0.25 µM. Also, the max activation in series [1] is 16%. For `Cc1ccc2nc(Cc3ccccc3)c(NCc3ccccc3)n2c1`, the EC50 result on Bile acid receptor (hela) is reported as “Not Active”. Also, the max activation result in series [1] was “inactive”. Turning to `Cc1ccc2nc(-c3cccs3)c(N[C@@H](C)c3ccccc3)n2c1`, the concentration giving a half-maximal response (EC50) at Bile acid receptor (read-out: EC50) is 1.3 µM. This compound showed a max activation in series [1] of 12%.

As for `Cc1ccc2nc(/C=C/c3ccccc3)c(NCc3ccccc3)n2c1`, the EC50 at Bile acid receptor (read-out: EC50) worked out at 1.16 µM. Moreover, the max activation in series [1] was determined as 13%. Consider `Cc1ccc2nc(-c3ccsc3)c(NCc3ccccc3)n2c1`, for which, at Bile acid receptor (read-out: EC50), the EC50 worked out at 0.83 µM. Moreover, the max activation in series [1] worked out at 17%. As for `FC(F)(F)c1ccc2nc(-c3cccs3)c(NCc3ccccc3)n2c1`, the EC50 on Bile acid receptor (read-out: EC50) was 0.46 µM. Besides, the max activation in series [1] came out at 14%.

For the compound `Cc1ccc2nc(CCc3ccccc3)c(NCc3ccccc3)n2c1`, on Bile acid receptor (read-out: EC50), the EC50 amounted to 0.31 µM. The max activation in series [1] was determined as 12%. For `Cc1ccc2nc(-c3cccc(Cl)n3)c(NCc3ccccc3)n2c1` the same measures were 0.08 µM and 31%. Consider `Cc1ccc2nc(-c3cccc(Cl)c3)c(NCc3ccccc3)n2c1`, for which the EC50 on Bile acid receptor (read-out: EC50) was 0.016 µM. This compound also returned a max activation in series [1] of 20%. The matching figures for `COc1ccc(CNc2c(-c3cccs3)nc3ccc(C)cn23)cc1`: 0.17 µM and 14%. As for `Cc1cccc2nc(-c3cccs3)c(NCc3ccccc3)n12`, on Bile acid receptor (hela), the EC50 result is “Not Active”. In addition, in series [1], the max activation result is “inactive”. As for `Cc1ccc2nc(-c3cccs3)c(NCc3ccccc3)n2c1`, the half-maximal effective concentration (EC50) on Bile acid receptor (read-out: EC50) turned out to be 0.54 µM. This compound also registered a max activation in series [1] of 15%. The matching figures for `Cc1ccc2nc(-c3ccc(Cl)c(Cl)c3)c(NCc3ccccc3)n2c1`: 0.024 µM and 19%. For `Cc1ccc2nc(-c3cccnc3)c(NCc3ccccc3)n2c1` the same measures were 0.52 µM and 17%. For `COc1ccc2nc(-c3cccs3)c(NCc3ccccc3)n2c1`, the EC50 on Bile acid receptor (read-out: EC50) is 0.83 µM. The max activation in series [1] is 18%.

Turning to `CCc1ccn2c(NCc3ccccc3)c(-c3cccs3)nc2c1`, the EC50 at Bile acid receptor (read-out: EC50) is 1.2 µM. The compound further returned a max activation in series [1] of 16%. In the case of `Cc1ccc(CNc2c(-c3cccs3)nc3ccc(C)cn23)cc1`, on Bile acid receptor (read-out: EC50), the EC50 came to 0.22 µM. Also, in series [1], the max activation is 14%. As to `Cc1ccc2nc(-c3cccn3C)c(NCc3ccccc3)n2c1`, the EC50 at Bile acid receptor (read-out: EC50) is 1.1 µM. The same compound had a max activation in series [1] of 17%.

For `COc1ccc(-c2nc3ccc(C)cn3c2NCc2ccccc2)cc1`, the EC50 at Bile acid receptor (read-out: EC50) came out at 1.27 µM. The compound also returned a max activation in series [1] of 16%. With `Cc1ccc2nc(-c3ccc(Cl)cn3)c(NCc3ccccc3)n2c1`, on Bile acid receptor (read-out: EC50), the EC50 was 0.0074 µM. Moreover, the max activation in series [1] was found to be 46%. With `Cc1ccc2nc(-c3nc(C)cs3)c(NCc3ccccc3)n2c1`, the EC50 at Bile acid receptor (read-out: EC50) stood at 0.22 µM. Further, the max activation in series [1] amounted to 19%. For `Cc1ccc2nc(-c3cccs3)c(NCCc3ccccc3)n2c1` the same measures were 1 µM and 12%. With `Cc1ccc2nc(-c3cccs3)c(NCCCCc3ccccc3)n2c1`, the EC50 at Bile acid receptor (read-out: EC50) turned out to be 0.75 µM. Besides, in series [1], the max activation stood at 17%.

Take `Cc1cccc(-c2nc3ccc(C)cn3c2NCc2ccccc2)c1`: on Bile acid receptor (read-out: EC50), the EC50 stood at 0.18 µM. The same compound registered a max activation in series [1] of 14%.

The values are drawn from ChEMBL document CHEMBL4038333, “Nonacidic Farnesoid X Receptor Modulators” (J Med Chem, 2017).
